Source: PubChem
In the library only some 3.9% were active in any assay of this set; here they are far more common.
tim10-1 inh – growth inhibitors of tim10-1 mutant yeast, primary screen, luminescence, uHTS | S. cerevisiae tim10-1 ts strain growth, BacTiter-Glo, 24 h | inhibition, % at 20 µM | 330,000 tested, 2.2% active;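 active = inhibition of at least 40%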;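 also: mutant grown at 25 °C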
CHOP UPR activ – activators of apoptotic CHOP UPR arm, primary screen, cell-based, CHO-CHOP luciferase reporter, luminescence, uHTS; UPR activation; percent of tunicamycin response over DMSO baseline; activation, % at 10 µM; 330,000 tested, 0.34% active; AID 449763, 2010;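 active = at 10 µM dose, activation of 40% or more, normalized to positive control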
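System: CHO CHOP reporter cells. Amount: 500 cells per well. Buffer or medium: F12 medium, 10% FBS. Compound dosing: one dose, 10 µM in 0.5% DMSO. Incubation: 6 h compound exposure at 37 °C after overnight seeding. Technique: Steady-Glo luciferase luminescence. Benchmarks: tunicamycin and DMSO controls.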
XBP1 UPR activ – activators of adaptive XBP1 UPR arm, primary screen, cell-based, CHO-XBP1 luciferase reporter, luminescence, uHTS; activation, % at 20 µM; AID 463104, 2010; IRE1-XBP1 UPR activation; percent of tunicamycin response, DMSO as zero; 330,000 tested, 0.33% active;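 active = versus positive control, 20 µM dose yields 30% or more activation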
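assay system = CHO-XBP1 luciferase reporter cells | amount = 1000 cells/well | buffer or medium = F12 plus 10% FBS | compound dosing = single point, 20 µM final compound, 1% DMSO | incubation = 16-18 h cell attachment at 37 °C, then 6 h compound exposure | detection = Steady-Glo luminescence read | controls = tunicamycin 10 µg/mL and vehicle-only wells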
TIM10 inh – growth inhibitors of isogenic TIM10 control yeast, primary screen, counter-screen for tim10-1 yeast inhibitor project, luminescence, uHTS. 330,000 tested, 1.4% active. inhibition, % at 10 µM. S. cerevisiae TIM10 strain growth, BacTiter-Glo luminescence, 24 h;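 active = inhibition of 40% or more at the single tested concentration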;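 also: wild-type TIM10 isogenic control strain grown at permissive 25 °C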
tim23-1 inh – growth inhibitors of tim23-1 mutant yeast, primary screen, luminescence, uHTS; S. cerevisiae tim23-1 growth, BacTiter-Glo luminescence, 24 h; inhibition, % at 20 µM; 330,000 tested, 1.3% active;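 active = growth inhibition of the mutant yeast at or above 50%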;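 also: temperature-sensitive mutant grown at 25 °C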
tim10-1 conf – growth inhibitors of tim10-1 mutant yeast, confirmation, single concentration, luminescence, S. cerevisiae. shares compounds with tim10-1 inh. S. cerevisiae tim10-1 ts strain growth, BacTiter-Glo, 24 h. inhibition, % at 20 µM. 7,400 tested, 56% active;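 active = inhibition of yeast growth at or above a set limit in either of two repeat tests at 20 µM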;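 also: tim10-1 mutant grown at permissive 25 °C to find synthetic lethal compounds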
TIM10 conf – growth inhibitors of wild-type TIM10 yeast, confirmation, counter-screen for tim10-1 synthetic lethality project, single concentration, luminescence, S. cerevisiae; shares compounds with TIM10 inh; S. cerevisiae tim10 strain growth, BacTiter-Glo luminescence, 24 h; inhibition, % at 10 µM; 4,600 tested, 63% active; AID 463215, 2010;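 active = inhibition of yeast growth at or above a set limit in either of two replicates at 10 µM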; also: this counterscreen used the strain with wild-type TIM10
tim23-1 conf – tim23-1 mutant yeast growth inhibitors, confirmation, luminescence, single concentration | shares compounds with tim23-1 inh | S. cerevisiae tim23-1 growth, BacTiter-Glo luminescence, 24 h | inhibition, % at 20 µM | 4,400 tested, 83% active | AID 463218, 2010;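 active = inhibition above about 39% in either of two replicate wells at 20 µM, limit read from the data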;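 also: temperature-sensitive tim23-1 mutant grown at 25 °C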
A number is an active result; i = inactive; nt = no result shown.

SMILES | tim10-1 inh | CHOP UPR activ | XBP1 UPR activ | TIM10 inh | tim23-1 inh | tim10-1 conf | TIM10 conf | tim23-1 conf
O=C(NCc1ccccc1)c1onc(CSc2ccc(F)c(F)c2)c1C(=O)NCc1ccccc1 | i | i | i | i | i | nt | nt | nt
CCc1nnc(NC(=O)C2COc3ccccc3O2)s1 (stereo not drawn) | i | i | i | i | i | nt | nt | nt
CCCN(CC(=O)Nc1ccccc1OC)C(=O)C1=COCCO1 | i | i | i | i | i | nt | nt | nt
COc1cc2c(cc1OC)CN(C(=O)c1ccncc1)CC2 | i | i | i | i | i | nt | nt | nt
Cc1c(Cl)sn(-c2ccc(Cl)cc2)c1=O | 96 | i | i | 97 | 55 | 98 | 100 | 99
COc1ccc(-c2csc(/C(C#N)=C\c3ccc(O)c([N+](=O)[O-])c3)n2)cc1OC | i | i | i | i | i | nt | nt | nt
N#CC(c1ccc(Cl)cc1)c1ccc2c(C(F)(F)F)cc(C(F)(F)F)nc2n1 (stereo not drawn) | 71.2 | i | i | 64.0 | 61.7 | 48.5 | 53.8 | 60.2
CCCc1nc2oc3c(NCC(C)O)ncnc3c2c2c1CCCC2 (stereo not drawn) | i | i | i | 41 | i | nt | 45 | nt
CC[n+]1c(/C=C2\C=C(C)CC(C)(C)C2)sc2ccccc21 | 45 | i | i | i | 51 | 39 | nt | 55
CCOC(=O)N1CCC2(CC1)C(C(=O)C13CC4CC(CC(C4)C1)C3)C2(C#N)C#N (stereo not drawn) | 54 | i | i | 63 | i | 54 | 45 | nt
N#Cc1c(Cl)c(Cl)c2nnc(-c3ccc(Br)cc3)n2c1Cl | 46 | i | i | 58 | i | i | i | nt
Cc1ccc(SCCNS(=O)(=O)c2ccc3c(c2)OCCO3)cc1 | 52.4 | i | i | 51.1 | 55.5 | 42.4 | i | 52.6
CN(C)CCCN(C(=O)c1cc(Cl)sc1Cl)c1nc2cc3c(cc2s1)OCO3 | 63 | i | i | 46 | i | 55 | 34 | nt
CC(C)COc1cccc(C(=O)N(C)CC(=O)Nc2cccc3ccccc23)c1 | i | i | i | i | i | nt | nt | nt
O=C(Nc1ccc2c(c1)OCO2)c1ccc2c(c1)S(=O)(=O)c1ccccc1C2=O | i | i | i | i | i | nt | nt | nt
OCC(O)/C=N/Nc1nc(Nc2ccccc2)nc(Nc2ccccc2)n1 (stereo not drawn) | 50 | i | i | 46 | 54 | i | 45 | 48
CN1CCN(c2ccccc2NC(=O)c2ccc(-c3ccc(Br)cc3)o2)CC1 | 56 | i | i | i | i | 46 | nt | i
CCOc1cccc2sc(N3CCN(C(=O)c4ccc5ncsc5c4)CC3)nc12 | i | i | i | i | i | nt | nt | nt
Cc1cc(C(=O)COC(=O)CC2Sc3ccccc3NC2=O)c(C)n1-c1ccc(Br)cc1 (stereo not drawn) | i | i | i | i | i | nt | nt | nt
CC(C)N1C2OC(C3OC4C(O3)N(C(C)C)S(=O)(=O)N4C(C)C)OC2N(C(C)C)S1(=O)=O (stereo not drawn) | 60 | i | i | 89 | 55 | 71 | 88 | i
Nc1cccc2c1C(=O)N(C(=O)/C=C/c1cccc(F)c1)C2=O | 69 | i | i | 50 | 82 | 59 | 40 | 87
O=S(=O)(Nc1ccc2oc(-c3ccccc3)nc2c1)c1ccccc1 | i | i | i | 45.4 | 73.8 | nt | 36.5 | 65.8
COc1ccc(NC(=O)CSc2cccc3cccnc23)c(OC)c1 | i | i | i | i | i | nt | nt | nt
Cc1cccc(Oc2cc(NC(=O)c3ccccc3)cc([N+](=O)[O-])c2)c1 | 44 | i | i | 53 | i | 36 | i | nt
Cc1ccc(OCCCC(=O)ON=C(N)c2ccccc2C)cc1 | 60 | i | i | 41 | 62 | 64 | 50 | 61
SMILES | tim10-1 inh | CHOP UPR activ | XBP1 UPR activ | TIM10 inh | tim23-1 inh | tim10-1 conf | TIM10 conf | tim23-1 conf
Cc1cc(C)c(C(=O)/C=C/c2ccc(C(C)C)cc2)c(=O)[nH]1 | 49 | i | i | 43 | i | 53 | 37 | nt
O=C(Nc1cccc(Cl)c1)N1CCOCC1 | i | i | i | i | i | nt | nt | nt
O=S(=O)(c1ccc(F)cc1)N1CCN(CC(O)COCC2CCCO2)CC1 (stereo not drawn) | i | i | i | i | i | nt | nt | nt
Cc1csc(NC(=O)c2ccc(Cl)nc2)n1 | i | i | i | i | i | nt | nt | nt
COc1ccc(-c2ccccc2)cc1NCc1ccc(OC)c(OC)c1 | i | i | i | i | i | nt | nt | nt
Cc1nc(SCC(=O)N(CC(C)C)C2CCS(=O)(=O)C2)c2c(C)c(C)sc2n1 (stereo not drawn) | i | i | i | i | i | nt | nt | nt
O=C(Nc1c(-c2ccccc2)nc2ccccn12)c1cccs1 | i | i | i | i | i | nt | nt | nt
Cc1cccc(NC(=S)NC2CCCCC2)n1 | 41.0 | i | i | 49.7 | 52.1 | i | 43.8 | 49.9
C/C(=N\Nc1cc(N2CCOCC2)nc(C)n1)c1ccc(F)cc1 | i | i | i | i | i | nt | nt | nt
O=C(O)c1cccc(N/N=C/c2cc(Br)cc(Br)c2O)c1 | 49.2 | i | i | i | 77.8 | 42.2 | nt | 74.2
COc1ccccc1N1C(=O)C2CC(C)=C(C)CC2C1=O (stereo not drawn) | i | i | i | i | i | nt | nt | nt
O=C(Nc1ccc(CN2CCOCC2)cc1)c1ccco1 | i | i | i | i | i | nt | nt | nt
CCn1c(Sc2ccc(N)cc2Cl)nc2ccccc21 | 47 | i | i | 44 | 66 | 50 | 47 | 47
Cc1ccc(OCC(=O)Nc2ccc(S(=O)(=O)N3CCOCC3)cc2)c(Br)c1 | i | i | i | i | i | nt | nt | nt
CC(C)N1C(=O)C(=O)N(CC(=O)N2c3ccccc3NC(=O)CC2C)C1=O (stereo not drawn) | i | i | i | i | i | nt | nt | nt
Cc1ccc(S(=O)(=O)/N=C2\C=C(Nc3ccc(O)cc3)C(=O)c3ccccc32)cc1 | 64 | i | i | i | 51 | 74 | nt | 70
Cc1cccc(CN2C(=O)/C(=C\c3ccc(C(=O)NCCCN4CCN(C)CC4)cc3)Oc3ccccc32)c1 | 43.5 | i | i | i | 61.8 | i | nt | 46.1
O=C(COC(=O)/C=C/c1cccc(C(F)(F)F)c1)NC1CCS(=O)(=O)C1 (stereo not drawn) | i | i | i | i | i | nt | nt | nt
COc1ccc(/C=C2\CCc3ccccc3C2=O)cc1Cn1cccn1 | 43 | i | i | 42 | i | 40 | i | nt
Cc1cc(C)nc(SCC(=O)NC(=O)c2ccccc2O)n1 | i | i | i | i | i | nt | nt | nt
